According to ChEMBL document CHEMBL1933033, “Cytotoxic withanolide constituents of Physalis longifolia” (J Nat Prod, 2011):

Columns and labels:
[1] = Cytotoxicity against human […] cells after 72 hrs by MTS assay; type: cell-based
Method in brief: (§1)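 MTS viability assay on HNSCC (JMAR, MDA-1986), melanoma (B16F10, SKMEL-28) and normal fetal fibroblast (MRC-5) cells. Pure compounds tested at ten concentrations from 50 nM to 20 μM. IC50 values derived from the concentration series.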

[2] = test system: B16-F10; assay: Cytotoxicity against mouse B16F10 cells after 72 hrs by MTS assay; type: functional, cell-based; conditions: B16-F10, 72 h; method in brief: as §1
[3] = Cytotoxicity against human MDA1986 cells after 72 hrs by MTS assay; type: functional, cell-based; conditions: MDA1986, 72 h; method in brief: as §1
[4] = test system: SK-MEL-28; assay: Cytotoxicity against human SK-MEL-28 cells after 72 hrs by MTS assay; type: functional, cell-based; conditions: SK-MEL-28, 72 h; method in brief: as §1
[5] = Cytotoxicity against human JMAR cells after 72 hrs by MTS assay; type: functional, cell-based; method in brief: as §1

Measured: IC50

CC1=C(CO[C@@H]2O[C@H](CO)[C@@H](O)[C@H](O)[C@H]2O)C[C@H]([C@@H](C)[C@H]2CC[C@H]3[C@@H]4CCC5=C(C(=O)C[C@H](O)C5)[C@H]4CC[C@]23C)OC1=O [WITHALONGOLIDE M]
> 10 µM: [1] | [2] | [3] | [4] | [5]

CC1=C(CO[C@@H]2O[C@H](CO)[C@@H](O)[C@H](O)[C@H]2O)C[C@H]([C@@H](C)[C@H]2CC[C@H]3[C@@H]4CC(=O)C5=C(CC[C@@H](O)C5)[C@H]4CC[C@]23C)OC1=O [WITHALONGOLIDE N]
> 10 µM: [1] | [2] | [3] | [4] | [5]

CC1=C(CO[C@@H]2O[C@H](CO)[C@@H](O)[C@H](O)[C@H]2O)C[C@H]([C@@H](C)[C@H]2CC[C@H]3[C@@H]4C[C@H](O)c5cccc(O)c5[C@H]4CC[C@]23C)OC1=O [WITHALONGOLIDESAPONIN]
> 10 µM: [1] | [2] | [3] | [4] | [5]
